Assay results taken from ChEMBL document CHEMBL1240422, “Design, synthesis and biological evaluation of 3,5-diaryl-isoxazoline/isoxazole-pyrrolobenzodiazepine conjugates as potential anticancer agents” (2010).
Counter-ions that a name gives are not always drawn. Activity calls are given as the source filed them. The calls are words filed in the database; no cut-off is given here.

What was measured:
A-375 [1] = assay: Induction of apoptosis in human A375 cells assessed as caspase3 activation at 4 uM after 24 hrs by fluorimetry; format: functional, cell-based
Outline: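 Caspase-3 activity was measured by a fluorometric assay on lysates of treated and untreated A375 cells.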

A-375 [2] = assay: Induction of apoptosis in human A375 cells assessed as increase in PPAR protein level at 4 uM after 24 hrs by Western blotting; format: functional, cell-based
Outline: (§1)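 A375 cells were treated for 24 h and lysed in ice-cold RIPA buffer (1% NP-40, 0.5% deoxycholate, 0.1% SDS, protease inhibitors). Protein was quantified by Bradford assay, and 30 µg/lane was run on 12% SDS-PAGE and transferred to PVDF. Membranes were blocked 2 h at RT in TBST with 5% blocker, incubated with primary antibody overnight at 4 °C, then with HRP secondary (1:2000, 1 h, RT). Detection was by chemiluminescence, with β-actin as loading control.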

KB = assay: Anticancer activity against human KB cells after 48 hrs by SRB assay; format: functional
Outline: (§2)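 Grown in RPMI 1640 with 10% FBS and 2 mM L-glutamine at 37 °C, 5% CO2. Seeded at densities set by doubling time, then preincubated 24 h. Continuous 48 h drug exposure at four concentrations (0.1, 1, 10, 100), triplicate wells. Fixed with cold TCA (final 10%) at 4 °C, 60 min. Stained with 0.4% SRB in 1% acetic acid, eluted with 10 mM Tris base, read at 540/690 nm. Percent growth versus control wells.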

A-375 [3] = assay: Cell cycle arrest in human A375 cells assessed as accumulation at G2/M phase at 4 uM after 24 hrs using propidium iodide staining by FACS; format: functional
Outline: (§3)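 Treated A375 cells (24 h) were harvested with trypsin-EDTA and fixed in ice-cold 70% ethanol (4 °C, 30 min). After a PBS wash, they were incubated with 1 mg/mL RNase A (37 °C, 30 min) and stained with propidium iodide solution containing trisodium citrate and Triton X-100. DNA content was measured by flow cytometry on 20,000 events. Controls were DMSO-treated.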

A-375 [4] = assay: Induction of apoptosis in human A375 cells assessed as reduction in CDK2 protein level at 4 uM after 24 hrs by Western blotting; format: functional, cell-based; outline: as §1
A-375 [5] = assay: Cell cycle arrest in human A375 cells assessed as accumulation at G0/G1 phase at 4 uM after 24 hrs using propidium iodide staining by FACS; format: functional; outline: as §3
SiHa = assay: Anticancer activity against human SiHa cells after 48 hrs by SRB assay; format: functional
Outline: (§4)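 Cells grown in RPMI 1640 with 10% FBS and 2 mM L-glutamine, plated at densities set by doubling time, and preincubated 24 h at 37 °C, 5% CO2. Compounds were tested at four concentrations (0.1, 1, 10, 100) in triplicate wells with 48 h continuous exposure. Cells were fixed with cold TCA (10% final, 60 min, 4 °C) and stained with 0.4% SRB in 1% acetic acid (20 min, RT). Dye was eluted with 10 mM Trizma base and read at 540 nm (690 nm reference). Percent growth is relative to control wells, plate by plate.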

ZR-75-1 = assay: Anticancer activity against human ZR-75-1 cells after 48 hrs by SRB assay; format: functional; conditions: ZR-75-1, 48 h; outline: as §4
A-375 [6] = assay: Cell cycle arrest in human A375 cells assessed as accumulation at S phase at 4 uM after 24 hrs using propidium iodide staining by FACS; format: functional; outline: as §3
A2780 = assay: Anticancer activity against human A2780 cells after 48 hrs by SRB assay; format: functional; conditions: A2780, 48 h; outline: as §2

| SMILES | Activity (A-375 [1]) | Activity (A-375 [2]) | GI50 (KB) [µM] | Activity (A-375 [3]) [%] | Activity (A-375 [4]) | Activity (A-375 [5]) [%] | GI50 (SiHa) [µM] | GI50 (ZR-75-1) [µM] | Activity (A-375 [6]) [%] | GI50 (A2780) [µM] |
| --- | --- | --- | --- | --- | --- | --- | --- | --- | --- | --- |
| COc1cc(C2=NOC(c3cc(OC)c(OC)c(OC)c3)C2)ccc1OCCCCCOc1cc2c(cc1OC)C(=O)N1CCC[C@H]1C=N2 (some centres undefined) | Active | Active | < 0.1 | 1.15 | Active | 92.45 | < 0.1 | < 0.1 | 6.4 | < 0.1 |
| COc1cc(C2=NOC(c3cc(OC)c(OC)c(OC)c3)C2)ccc1O (centres undefined) |  |  |  | 1.82 |  | 82.59 |  |  | 15.59 |  |
| COc1ccc(C2CC(c3cc(OC)c(OC)c(OC)c3)=NO2)cc1OCCCOc1cc2c(cc1OC)C(=O)N1CCC[C@H]1C=N2 (some centres undefined) |  |  | 0.16 |  |  |  | 0.18 | 0.13 |  | 0.15 |
| COc1cc2c(cc1OCCCCCOc1c(OC)cc(C3CC(c4cc(OC)c(OC)c(OC)c4)=NO3)cc1OC)N=C[C@@H]1CCCN1C2=O (some centres undefined) |  |  | 0.18 |  |  |  | 0.18 | 0.18 |  | 0.15 |
| COc1ccc(-c2cc(-c3cc(OC)c(OC)c(OC)c3)on2)cc1OCCCCCOc1cc2c(cc1OC)C(=O)N1CCC[C@H]1C=N2 |  |  | 0.13 |  |  |  | 0.13 | < 0.1 |  | 0.12 |
| COc1cc2c(cc1OCCCCOc1c(OC)cc(C3CC(c4cc(OC)c(OC)c(OC)c4)=NO3)cc1OC)N=C[C@@H]1CCCN1C2=O (some centres undefined) |  |  | 0.18 |  |  |  | 0.17 | 0.15 |  | 0.15 |
| COc1cccc2c1C(=O)c1c(O)c3c(c(O)c1C2=O)C[C@@](O)(C(=O)CO)C[C@@H]3O[C@H]1C[C@H](N)[C@H](O)[C@H](C)O1 [DOXORUBICIN HYDROCHLORIDE] |  |  | 0.16 |  |  |  | 1.9 | < 0.1 |  | < 0.1 |
| COc1cc2c(cc1OCCCCCOc1c(OC)cc(-c3cc(-c4cc(OC)c(OC)c(OC)c4)on3)cc1OC)N=C[C@@H]1CCCN1C2=O |  |  | 0.16 |  |  |  | 0.16 | 0.1 |  | 0.14 |
| COc1ccc(C2CC(c3cc(OC)c(OC)c(OC)c3)=NO2)cc1OCCCCCOc1cc2c(cc1OC)C(=O)N1CCC[C@H]1C=N2 (some centres undefined) |  |  | 0.16 |  |  |  | 0.16 | 0.12 |  | 0.14 |
| COc1cc2c(cc1OCCCOc1c(OC)cc(-c3cc(-c4cc(OC)c(OC)c(OC)c4)on3)cc1OC)N=C[C@@H]1CCCN1C2=O |  |  | 0.15 |  |  |  | 0.15 | 0.18 |  | 0.13 |
| COc1ccc(-c2cc(-c3cc(OC)c(OC)c(OC)c3)on2)cc1OCCCCOc1cc2c(cc1OC)C(=O)N1CCC[C@H]1C=N2 |  |  | 0.15 |  |  |  | 0.15 | 0.1 |  | 0.14 |
| COc1ccc(-c2cc(-c3cc(OC)c(OC)c(OC)c3)on2)cc1OCCCOc1cc2c(cc1OC)C(=O)N1CCC[C@H]1C=N2 |  |  | 0.17 |  |  |  | 0.15 | 0.13 |  | 0.15 |
| COc1cc2c(cc1O)N=C[C@@H]1CCCN1C2=O |  |  | 0.17 | 1.33 |  | 88.05 | 0.17 |  | 10.62 | 0.14 |
